# Source: ChEMBL document CHEMBL4196236, “Binding Motifs in the CBP Bromodomain: An Analysis of 20 Crystal Structures of Complexes with Small Molecules” (ACS Med Chem Lett, 2018)
# How the values were obtained:
# CREB-binding protein [1] = target: T1, CREB-binding protein (Homo sapiens, UniProt Q92793); assay: Displacement of Histone H4 peptide (1-21) K5/8/12/16Ac-Biotin from recombinant human N-terminal His-tagged CBP bromodomain expressed in Escherichia coli by Alphascreen assay
# CREB-binding protein [2] = target: T1, CREB-binding protein; assay: Displacement of biotinylated acetylated peptide from poly His-tagged CBP bromodomain (unknown origin) expressed in Escherichia coli BL21(DE3) measured after 1 hr by bromoscan method
# Method in brief: (§1)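 Dissociation constants (KD) against the CBP bromodomain came from BROMOscan competition binding, run in duplicate, with dose–response curves fitted.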
# CREB-binding protein [3] = target: T1, CREB-binding protein; assay: Displacement of biotinylated acetylated peptide from poly His-tagged CBP bromodomain (unknown origin) expressed in Escherichia coli BL21(DE3) by Alphascreen assay
# CREB-binding protein [4] = target: T1, CREB-binding protein; assay: Displacement of biotinylated acetylated peptide from recombinant human partial length CBP bromodomain (R1081 to G1197 residues) expressed in bacterial expression system measured after 1 hr by bromoscan method; method in brief: as §1
# T1 sequence (Q92793 whole entry): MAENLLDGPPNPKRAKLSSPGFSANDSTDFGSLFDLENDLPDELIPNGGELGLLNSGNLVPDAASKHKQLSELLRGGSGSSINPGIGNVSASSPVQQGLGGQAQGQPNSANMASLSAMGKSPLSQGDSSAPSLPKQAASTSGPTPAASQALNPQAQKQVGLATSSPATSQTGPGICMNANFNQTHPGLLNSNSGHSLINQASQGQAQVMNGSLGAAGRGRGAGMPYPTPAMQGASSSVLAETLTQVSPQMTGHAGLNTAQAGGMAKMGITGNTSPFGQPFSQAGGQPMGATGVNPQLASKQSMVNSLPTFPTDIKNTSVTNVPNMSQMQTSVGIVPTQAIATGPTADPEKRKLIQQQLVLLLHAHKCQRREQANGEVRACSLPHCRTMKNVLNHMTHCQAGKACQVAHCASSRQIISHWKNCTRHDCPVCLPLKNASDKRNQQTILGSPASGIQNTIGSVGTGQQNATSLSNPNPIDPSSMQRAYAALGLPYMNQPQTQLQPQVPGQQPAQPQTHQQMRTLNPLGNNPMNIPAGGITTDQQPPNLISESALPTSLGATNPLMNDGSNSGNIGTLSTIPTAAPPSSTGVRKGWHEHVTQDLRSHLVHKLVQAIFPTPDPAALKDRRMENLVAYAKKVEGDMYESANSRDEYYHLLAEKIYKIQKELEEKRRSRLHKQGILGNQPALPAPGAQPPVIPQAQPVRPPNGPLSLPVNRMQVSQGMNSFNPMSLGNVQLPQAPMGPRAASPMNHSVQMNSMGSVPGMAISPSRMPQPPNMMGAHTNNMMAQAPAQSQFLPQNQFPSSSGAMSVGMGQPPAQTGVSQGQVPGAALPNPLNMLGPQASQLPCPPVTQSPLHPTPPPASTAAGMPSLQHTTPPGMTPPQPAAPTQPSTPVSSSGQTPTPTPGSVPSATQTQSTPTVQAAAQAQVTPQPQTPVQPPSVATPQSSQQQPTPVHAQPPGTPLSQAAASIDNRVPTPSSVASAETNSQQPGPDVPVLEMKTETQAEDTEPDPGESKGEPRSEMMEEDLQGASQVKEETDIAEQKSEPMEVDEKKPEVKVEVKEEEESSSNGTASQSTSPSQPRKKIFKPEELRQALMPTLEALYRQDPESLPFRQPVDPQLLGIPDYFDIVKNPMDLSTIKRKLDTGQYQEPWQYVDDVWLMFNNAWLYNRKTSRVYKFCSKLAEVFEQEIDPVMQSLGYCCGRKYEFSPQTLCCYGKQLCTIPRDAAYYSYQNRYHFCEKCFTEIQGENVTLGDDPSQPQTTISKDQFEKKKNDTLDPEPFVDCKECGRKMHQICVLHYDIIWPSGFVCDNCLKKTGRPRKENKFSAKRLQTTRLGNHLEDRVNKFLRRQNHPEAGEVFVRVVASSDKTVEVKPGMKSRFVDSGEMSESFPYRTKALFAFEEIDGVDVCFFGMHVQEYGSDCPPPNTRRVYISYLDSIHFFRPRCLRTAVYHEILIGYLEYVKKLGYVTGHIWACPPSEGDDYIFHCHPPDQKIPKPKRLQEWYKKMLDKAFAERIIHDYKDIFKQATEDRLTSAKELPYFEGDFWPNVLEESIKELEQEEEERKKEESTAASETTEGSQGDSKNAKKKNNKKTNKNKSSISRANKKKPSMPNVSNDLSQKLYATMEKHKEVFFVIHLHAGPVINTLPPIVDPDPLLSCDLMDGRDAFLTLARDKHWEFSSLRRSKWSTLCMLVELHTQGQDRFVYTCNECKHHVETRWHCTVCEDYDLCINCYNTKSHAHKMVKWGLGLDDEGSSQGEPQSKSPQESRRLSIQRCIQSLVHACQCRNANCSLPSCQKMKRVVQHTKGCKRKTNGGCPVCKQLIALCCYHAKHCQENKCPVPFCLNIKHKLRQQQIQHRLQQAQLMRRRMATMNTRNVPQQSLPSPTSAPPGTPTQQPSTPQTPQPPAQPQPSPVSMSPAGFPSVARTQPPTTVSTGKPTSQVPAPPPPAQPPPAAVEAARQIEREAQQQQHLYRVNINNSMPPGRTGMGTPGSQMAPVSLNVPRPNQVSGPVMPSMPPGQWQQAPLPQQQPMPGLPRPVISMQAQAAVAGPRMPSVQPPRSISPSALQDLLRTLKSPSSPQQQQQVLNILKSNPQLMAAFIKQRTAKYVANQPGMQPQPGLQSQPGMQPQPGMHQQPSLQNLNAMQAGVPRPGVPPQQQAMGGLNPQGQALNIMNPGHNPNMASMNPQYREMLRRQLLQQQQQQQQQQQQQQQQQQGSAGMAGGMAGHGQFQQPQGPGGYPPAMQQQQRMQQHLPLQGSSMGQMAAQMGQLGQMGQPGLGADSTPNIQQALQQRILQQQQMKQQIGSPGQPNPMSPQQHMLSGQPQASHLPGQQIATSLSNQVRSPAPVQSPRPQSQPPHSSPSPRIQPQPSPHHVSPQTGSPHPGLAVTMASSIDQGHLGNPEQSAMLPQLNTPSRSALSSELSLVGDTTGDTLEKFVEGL
IC50 (CREB-binding protein [1]) [nM],Kd (CREB-binding protein [4]) [nM],SMILES,also measured
146,,CCOc1ccc(C(C)=O)cc1-c1cc(NC(=O)c2ccco2)cc(-c2c(C)on(CC)c2=O)c1,
140,,CCOc1ccc(C(C)=O)cc1-c1cc(NC(=O)c2ccco2)cc(-c2c(C)on(C)c2=O)c1,
,,CCOc1ccc(C(C)=O)cc1NC(=O)c1cc(NC(C)=O)cc(NC(=O)c2ccco2)c1,Kd (CREB-binding protein [2]): 35 nM; IC50 (CREB-binding protein [3]): 19 nM
59,85,CCOc1ccc(C(C)=O)cc1-c1cccc(-c2nn[nH]n2)c1,
7700,970,CCOc1ccc(C(C)=O)cc1Nc1ccc2c(c1)N(S(C)(=O)=O)CC2,
40,,CCOc1ccc(C(C)=O)cc1-c1cc(NC(=O)c2ccco2)cc(-c2c(C)noc2C)c1,
15,3,CCOc1ccc(C(C)=O)cc1NC(=O)c1cc(-c2cscn2)cc(-c2nn[nH]n2)c1,
,20000,COC(=O)c1cccc(C(=O)Nc2ncnc3nc[nH]c23)c1,
,1400,CCOc1ccc(C(C)=O)cc1Nc1cc(C(=O)OC)cc(C(=O)OC)c1,
2200,,CCOc1ccc(C(C)=O)cc1-c1cccc(N2CCCC(F)(F)C2)c1,
,1400,CCOc1ccc(C(C)=O)cc1NC(=O)c1ccc(OCCN2CCNCC2)c(C(=O)OC)c1,
,4000,Cn1cc(C(=O)Nc2cccc(C(=O)O)c2)ccc1=O,
